Here are results for six compounds from article PMC10335114 (RSC Advances, 2023).

What all share (format): biochemical
For one assay, the target named is T1, h-NTPDase3 (Homo sapiens, UniProt O75355).
T1 sequence (O75355 1-529): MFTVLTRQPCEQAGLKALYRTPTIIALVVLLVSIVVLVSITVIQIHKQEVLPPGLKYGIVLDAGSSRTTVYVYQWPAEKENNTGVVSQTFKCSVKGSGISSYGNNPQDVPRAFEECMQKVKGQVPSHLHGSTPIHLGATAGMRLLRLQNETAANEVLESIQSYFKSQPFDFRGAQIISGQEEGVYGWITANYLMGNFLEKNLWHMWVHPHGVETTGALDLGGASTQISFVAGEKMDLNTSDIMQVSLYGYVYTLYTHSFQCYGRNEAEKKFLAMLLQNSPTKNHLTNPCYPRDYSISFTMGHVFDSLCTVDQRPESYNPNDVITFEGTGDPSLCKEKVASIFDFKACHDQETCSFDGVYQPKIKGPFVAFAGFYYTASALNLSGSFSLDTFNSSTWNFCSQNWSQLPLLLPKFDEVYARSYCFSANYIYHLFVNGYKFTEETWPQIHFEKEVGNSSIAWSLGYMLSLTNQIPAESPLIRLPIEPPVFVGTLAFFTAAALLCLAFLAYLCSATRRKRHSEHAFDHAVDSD
Kind of assay: h-NTPDase3 enzyme inhibition, malachite green assay. In outline:
(§1)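 Malachite green assay in 50 mM Tris-HCl, 5 mM CaCl2, pH 7.4. Test compound at 100 μM, in triplicate, incubated 10 min with enzyme: h-NTPDase1 12 ng, h-NTPDase2 37 ng, h-NTPDase3 43 ng, h-NTPDase8 63 ng. Plate read at 630 nm, then substrate (100 μM) added and incubated 15 min at 37 °C. Malachite green reagent added and reading taken up to 6 min.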

For another assay, the target named is T2, h-NTPDase1 (Homo sapiens, UniProt P49961).
T2 sequence (P49961 1-510): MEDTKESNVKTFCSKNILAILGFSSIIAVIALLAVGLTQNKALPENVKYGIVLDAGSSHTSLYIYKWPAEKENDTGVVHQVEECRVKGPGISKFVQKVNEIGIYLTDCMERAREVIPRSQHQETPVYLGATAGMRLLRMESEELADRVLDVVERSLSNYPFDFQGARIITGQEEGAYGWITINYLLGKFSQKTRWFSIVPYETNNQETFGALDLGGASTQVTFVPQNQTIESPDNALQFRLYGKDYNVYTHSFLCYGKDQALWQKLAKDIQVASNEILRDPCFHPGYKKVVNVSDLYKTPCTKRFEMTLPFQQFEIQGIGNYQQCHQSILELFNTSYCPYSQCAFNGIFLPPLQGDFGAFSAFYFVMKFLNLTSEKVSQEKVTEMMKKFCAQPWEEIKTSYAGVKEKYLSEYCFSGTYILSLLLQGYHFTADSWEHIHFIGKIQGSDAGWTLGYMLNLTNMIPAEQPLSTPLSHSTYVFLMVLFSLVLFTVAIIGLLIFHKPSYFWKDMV
Kind of assay: h-NTPDase1 enzyme inhibition, malachite green assay. As to conditions: for inhibition at 100 µM: read-out: h-NTPDase1 % inhibition ± S.D. An outline of the steps:
as §1

For the next assay, the target named is T3, h-NTPDase8 (Homo sapiens, UniProt Q5MY95).
T3 sequence (Q5MY95 1-495): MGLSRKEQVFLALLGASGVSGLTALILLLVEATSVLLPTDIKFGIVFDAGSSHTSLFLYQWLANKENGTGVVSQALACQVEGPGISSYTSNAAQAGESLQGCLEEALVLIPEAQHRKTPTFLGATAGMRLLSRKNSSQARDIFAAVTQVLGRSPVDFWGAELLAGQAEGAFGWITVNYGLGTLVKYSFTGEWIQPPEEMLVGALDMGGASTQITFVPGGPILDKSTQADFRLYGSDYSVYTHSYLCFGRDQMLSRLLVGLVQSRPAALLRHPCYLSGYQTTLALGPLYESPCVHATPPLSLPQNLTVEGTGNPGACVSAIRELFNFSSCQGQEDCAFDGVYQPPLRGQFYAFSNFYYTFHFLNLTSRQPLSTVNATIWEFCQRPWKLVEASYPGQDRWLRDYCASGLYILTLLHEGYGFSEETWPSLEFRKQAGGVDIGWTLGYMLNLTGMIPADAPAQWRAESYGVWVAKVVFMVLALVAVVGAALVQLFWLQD
Kind of assay: h-NTPDase8 enzyme inhibition, malachite green assay. Conditions: for inhibition at 100 µM: read-out: h-NTPDase8 % inhibition ± S.D. An outline of the steps:
as §1

The target in the next assay is T4, h-NTPDase2 (Homo sapiens, UniProt Q9Y5L3).
T4 sequence (Q9Y5L3 1-495): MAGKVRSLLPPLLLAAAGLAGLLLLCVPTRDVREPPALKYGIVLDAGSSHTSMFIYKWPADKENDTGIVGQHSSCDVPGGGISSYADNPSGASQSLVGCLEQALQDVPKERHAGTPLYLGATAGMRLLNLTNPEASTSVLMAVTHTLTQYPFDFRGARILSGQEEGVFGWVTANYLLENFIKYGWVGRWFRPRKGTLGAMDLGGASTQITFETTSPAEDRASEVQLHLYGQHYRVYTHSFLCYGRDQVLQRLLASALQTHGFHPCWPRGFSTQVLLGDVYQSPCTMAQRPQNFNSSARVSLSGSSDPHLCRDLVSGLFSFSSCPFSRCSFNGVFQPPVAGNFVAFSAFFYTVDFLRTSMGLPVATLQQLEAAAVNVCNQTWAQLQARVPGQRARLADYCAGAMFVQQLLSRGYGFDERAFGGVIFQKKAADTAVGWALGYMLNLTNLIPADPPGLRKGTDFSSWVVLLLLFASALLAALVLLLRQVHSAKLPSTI
The experiment in a line: h-NTPDase2 enzyme inhibition, malachite green assay. As to conditions: for h-NTPDase2 IC50 ± SEM: triplicate, determined for compounds with over 50% inhibition at 100 μM; for inhibition at 100 µM: read-out: h-NTPDase2 % inhibition ± S.D. In outline:
as §1

`COc1ccc(NC(=O)c2cc(S(=O)(=O)NCc3ccccc3)ccc2Cl)cc1` [3j, 5-(N-benzylsulfamoyl)-2-chloro-N-(4-methoxyphenyl)benzamide]: the IC50 on h-NTPDase3 was determined as 3160 ± 120 nM; on h-NTPDase2, 290 ± 70 nM. Also, the inhibition at 100 µM amounted to 37 ± 1.3% on h-NTPDase1 and 36 ± 1.7% on h-NTPDase8. The “h-NTPDase2 IC50 ± SEM” value at h-NTPDase2 was “sub-micromolar”.

With `COc1ccc(NC(=O)c2cccc(S(=O)(=O)N3CCOCC3)c2)cc1` [3f, N-(4-methoxyphenyl)-3-(morpholinosulfonyl)benzamide], the IC50 was 6710 ± 40 nM against h-NTPDase3, more than 100000 nM against h-NTPDase1 and 270 ± 80 nM against h-NTPDase2. For the same compound, the inhibition at 100 µM at h-NTPDase8 came out at 29 ± 4.5%. Moreover, the “h-NTPDase2 IC50 ± SEM” value at h-NTPDase2 is reported as “sub-micromolar”.

Take `Cc1ccc(C(=O)Nc2ccc(S(=O)(=O)O)c3cc(S(=O)(=O)O)cc(S(=O)(=O)O)c23)cc1NC(=O)c1cccc(NC(=O)Nc2cccc(C(=O)Nc3cc(C(=O)Nc4ccc(S(=O)(=O)O)c5cc(S(=O)(=O)O)cc(S(=O)(=O)O)c45)ccc3C)c2)c1` [Suramin, reference compound]: the IC50 on h-NTPDase8 amounted to 101000 ± 2340 nM.

Regarding `O=C(c1cc(S(=O)(=O)Nc2ccc(Br)cc2)ccc1Cl)N1CCOCC1` [3i, N-(4-bromophenyl)-4-chloro-3-(morpholine-4-carbonyl)benzenesulfonamide], the IC50 against h-NTPDase3 was determined as 720 ± 110 nM; against h-NTPDase1 it was 2880 ± 130 nM. Also, the inhibition at 100 µM worked out at 32 ± 3.5% on h-NTPDase8 and 43 ± 1.4% on h-NTPDase2.

With `O=C(O)c1cc(S(=O)(=O)NC2CC2)ccc1Cl` [2d, 2-chloro-5-(N-cyclopropylsulfamoyl)benzoic acid], the inhibition at 100 µM was 41 ± 1.4% on h-NTPDase3 (read-out: h-NTPDase3 % inhibition ± S.D), 3 ± 1.2% on h-NTPDase1 and 19 ± 0.9% on h-NTPDase2. This compound displayed an IC50 at h-NTPDase8 of 280 ± 70 nM.

Take `O=C(NC1CC1)c1cc(S(=O)(=O)NC2CC2)ccc1Cl` [4d, 2-chloro-N-cyclopropyl-5-(N-cyclopropylsulfamoyl)benzamide]: the IC50 on h-NTPDase3 is 200 ± 70 nM; on h-NTPDase8, 2460 ± 90 nM; against h-NTPDase2 it was 130 ± 10 nM. The inhibition at 100 µM at h-NTPDase1 turned out to be 36 ± 2.4%. Also, the “h-NTPDase2 IC50 ± SEM” value on h-NTPDase2 is listed as “sub-micromolar”.
